From ChEMBL document CHEMBL4152379, “Discovery of Pyrrolidine Sulfonamides as Selective and Orally Bioavailable Antagonists of Transient Receptor Potential Vanilloid-4 (TRPV4)” (J Med Chem, 2018)
≈ marks a conversion by molar mass, not a printed value. One block for each compound: values may come before it.

Experiments:
[1] = target: Transient receptor potential cation channel subfamily V member 4 (Homo sapiens, UniProt Q9HBA0); assay: Antagonist activity at human TRPV4 expressed in BHK/AC9 or HEK MSR2 cells assessed as inhibition of GSK634775-induced Ca2+ flux pre-incubated for 10 mins before agonist addition by FLIPR assay
[2] = Steady state plasma concentration in Sprague-Dawley rat at 0.08 mg/kg, iv dosed via bolus dose followed by iv infusion at 1.7 ug/kg/min for 60 mins; assay type: ADME, organism-based; settings: in vivo, 1 h
Rattus norvegicus [3] = assay: In vivo antagonist activity at TRPV4 in iv dosed Sprague-Dawley rat assessed as inhibition of GSK1016790A-induced reduction in mean arterial pressure at 0.03 to 0.23 mg/kg, iv dosed via bolus dose followed by iv infusion at 0.6 to 5.1 ug/kg/min for 60 mins; assay type: functional, organism-based
Procedure, shortened: (§1)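 Sprague-Dawley rats given an i.v. bolus loading dose, then a 60 min continuous i.v. infusion to reach steady-state plasma exposure. Challenged with GSK1016790A at 10 μg/kg/min by 10 min i.v. infusion. Mean arterial pressure and lung wet weight/body weight ratio recorded. Mean ± SEM; comparisons by ANOVA with Dunnett's or Bonferroni post hoc tests.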

[4] = Fraction unbound in Sprague-Dawley rat plasma; assay type: ADME, cell-free
[5] = Steady state plasma concentration in Sprague-Dawley rat at 0.23 mg/kg, iv dosed via bolus dose followed by iv infusion at 5.1 ug/kg/min for 60 mins; assay type: ADME, organism-based; settings: in vivo, 1 h
Rattus norvegicus [6] = assay: In vivo antagonist activity at TRPV4 in iv dosed Sprague-Dawley rat assessed as inhibition of GSK1016790A-induced increase in lung wet weight by measuring lung weight/body weight ratio in at 0.23 mg/kg, iv dosed via bolus dose followed by iv infusion at 5.1 ug/kg/min for 60 mins; assay type: functional
Procedure, shortened: as §1

[7] = Aqueous solubility of the compound; assay type: physicochemical; settings: buffer
[8] = Steady state plasma concentration in Sprague-Dawley rat at 0.03 mg/kg, iv dosed via bolus dose followed by iv infusion at 0.6 ug/kg/min for 60 mins; assay type: ADME, organism-based; settings: in vivo, 1 h
[9] = MRT in iv dosed Sprague-Dawley rat; assay type: ADME, organism-based; settings: in vivo
Procedure, shortened: (§2)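 Male Sprague-Dawley rats with femoral vein, femoral artery and gastric catheters; noncrossover design, 2 rats per route; cassette dosing of up to five compounds. i.v. target 1 mg/kg in 5% DMSO/20% Cavitron (pH 4), infused over 30 min. Oral gastric bolus target 2 mg/kg in 5% DMSO/6% Cavitron (pH 4). Plasma sampled to 24 h and measured by HPLC−MS/MS. Noncompartmental analysis; F from dose-normalized AUC(0−∞) relative to mean i.v. AUC.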

[10] = Clearance in iv dosed Sprague-Dawley rat; assay type: ADME, organism-based; settings: in vivo
Procedure, shortened: as §2

[11] = Lipophilicity, log D of the compound by chromatography; assay type: physicochemical
Rattus norvegicus [12] = assay: In vivo antagonist activity at TRPV4 in iv dosed Sprague-Dawley rat assessed as inhibition of GSK1016790A-induced increase in lung wet weight by measuring lung weight/body weight ratio in at 0.03 to 0.23 mg/kg, iv dosed via bolus dose followed by iv infusion at 0.6 to 5.1 ug/kg/min for 60 mins; assay type: functional, organism-based
Procedure, shortened: as §1

[13] = Oral bioavailability in Sprague-Dawley rat; assay type: ADME, organism-based; settings: in vivo
Procedure, shortened: as §2

Rattus norvegicus [14] = species: Rattus norvegicus; assay: Unbound clearance in Sprague-Dawley rat; assay type: ADME, organism-based; settings: in vivo
Rattus norvegicus [15] = assay: In vivo antagonist activity at TRPV4 in iv dosed Sprague-Dawley rat assessed as inhibition of GSK1016790A-induced reduction in mean arterial pressure at 0.23 mg/kg, iv dosed via bolus dose followed by iv infusion at 5.1 ug/kg/min for 60 mins; assay type: functional
Procedure, shortened: as §1

Sequence of Transient receptor potential cation channel subfamily V member 4 (Q9HBA0 whole entry, the tested form may be a part): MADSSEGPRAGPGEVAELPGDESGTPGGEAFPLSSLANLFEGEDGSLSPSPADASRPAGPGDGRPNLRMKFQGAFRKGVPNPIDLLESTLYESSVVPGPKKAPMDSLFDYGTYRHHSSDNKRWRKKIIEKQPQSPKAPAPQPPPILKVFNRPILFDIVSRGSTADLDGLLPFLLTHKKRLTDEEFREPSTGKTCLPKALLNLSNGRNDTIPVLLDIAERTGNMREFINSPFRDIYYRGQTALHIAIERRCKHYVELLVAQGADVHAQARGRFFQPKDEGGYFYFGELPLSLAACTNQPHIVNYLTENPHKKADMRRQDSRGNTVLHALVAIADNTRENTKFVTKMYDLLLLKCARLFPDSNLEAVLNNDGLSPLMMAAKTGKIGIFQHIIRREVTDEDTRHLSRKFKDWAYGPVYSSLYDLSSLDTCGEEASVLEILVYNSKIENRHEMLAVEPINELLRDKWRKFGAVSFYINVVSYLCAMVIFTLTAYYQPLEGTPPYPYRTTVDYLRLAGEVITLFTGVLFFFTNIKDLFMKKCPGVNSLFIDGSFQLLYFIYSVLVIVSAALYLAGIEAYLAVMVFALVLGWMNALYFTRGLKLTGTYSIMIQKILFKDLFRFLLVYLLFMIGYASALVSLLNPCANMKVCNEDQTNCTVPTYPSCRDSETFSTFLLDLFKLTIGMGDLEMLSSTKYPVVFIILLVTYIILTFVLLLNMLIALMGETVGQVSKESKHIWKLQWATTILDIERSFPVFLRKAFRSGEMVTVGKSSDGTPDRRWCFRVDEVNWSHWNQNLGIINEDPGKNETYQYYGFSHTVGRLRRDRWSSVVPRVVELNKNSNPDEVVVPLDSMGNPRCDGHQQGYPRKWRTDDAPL

Compound: N#Cc1ccc(OCC2(O)CCN(S(=O)(=O)c3ccc(Cl)cc3Cl)C2)cc1F (racemic)
IC50 [1]: 0.15 µM

Compound: N#Cc1ccc(OCC2(O)CN(S(=O)(=O)c3ccc(Cl)cc3Cl)C2)cc1F
IC50 [1]: 0.05 µM

Compound: N#Cc1ccc(OC2CCN(S(=O)(=O)c3ccc(Cl)cc3Cl)C2)cc1F (racemic)
IC50 [1]: 0.32 µM

Compound: N#Cc1ccc(O[C@H]2CN(S(=O)(=O)c3ccc(C(F)(F)F)cc3C#N)C[C@@]2(O)CO)cc1F
Cpss [2]: 40 nM | inhibition (Rattus norvegicus [3]): Dose-dependent effect | fraction unbound [4]: 0.049 | Cpss [5]: 90 nM | inhibition (INH) (Rattus norvegicus [6]): 100% | solubility [7]: 90 µM (≈ 43.7 µg/mL) | IC50 [1]: 0.001 µM | Cpss [8]: 30 nM | MRT [9]: 0.8 h | clearance [10]: 4.92 L/h/kg | chromatographic logD [11]: 4.6 | inhibition (Rattus norvegicus [12]): Dose-dependent effect | bioavailability [13]: 72% | CL free (Rattus norvegicus [14]): 84 L/h/kg | inhibition (INH) (Rattus norvegicus [15]): 100%

Compound: N#Cc1ccc(OCC2CCN(S(=O)(=O)c3ccc(Cl)cc3Cl)CC2)cc1F
IC50 [1]: 6.3 µM

Compound: N#Cc1ccc(OCC2(O)CCN(S(=O)(=O)c3ccc(Cl)cc3Cl)CC2)cc1F
fraction unbound [4]: 0.013 | solubility [7]: 7.5 µM (≈ 3.44 µg/mL) | IC50 [1]: 0.13 µM | MRT [9]: 1.5 h | clearance [10]: 1.14 L/h/kg | chromatographic logD [11]: 6.3 | bioavailability [13]: 56% | CL free (Rattus norvegicus [14]): 87.66 L/h/kg

Compound: N#Cc1ccc(OC[C@@]2(O)CN(S(=O)(=O)c3ccc(Cl)cc3Cl)C[C@@H]2O)cc1F (racemic)
IC50 [1]: 0.15 µM

Results, then the compound that gave them:

IC50 [1]: 0.1 µM
Compound: N#Cc1ccc(O[C@H]2CN(S(=O)(=O)c3ccc(Cl)cc3Cl)C[C@]2(O)CO)cc1F (racemic)

IC50 [1]: 0.1 µM
Compound: N#Cc1ccc(O[C@H]2CN(S(=O)(=O)c3ccc(Cl)cc3Cl)C[C@H]2O)cc1F (racemic)

IC50 [1]: 0.2 µM
Compound: N#Cc1ccc(O[C@H]2CN(S(=O)(=O)c3ccc(Cl)cc3Cl)C[C@@H]2CO)cc1F (racemic)

IC50 [1]: 0.04 µM
Compound: N#Cc1ccc(O[C@H]2CN(S(=O)(=O)c3ccc(Cl)cc3Cl)C[C@@H]2O)cc1F (racemic)

IC50 [1]: 1.5 µM
Compound: N#Cc1ccc(OC[C@H]2CN(S(=O)(=O)c3ccc(Cl)cc3Cl)C[C@H]2O)cc1F (racemic)

IC50 [1]: 1 µM
Compound: N#Cc1ccc(OC[C@@H]2CN(S(=O)(=O)c3ccc(Cl)cc3Cl)C[C@H]2O)cc1F (racemic)

IC50 [1]: 0.05 µM
Compound: N#Cc1ccc(O[C@H]2CN(S(=O)(=O)c3ccc(Cl)cc3Cl)C[C@H]2CO)cc1F (racemic)

IC50 [1]: 0.004 µM
Compound: N#Cc1ccc(O[C@H]2CN(S(=O)(=O)c3ccc(Cl)cc3Cl)C[C@@]2(O)CO)cc1F (racemic)
